Among the data in ChEMBL document CHEMBL1159380, “Marine natural products as novel antioxidant prototypes” (J Nat Prod, 2003) are IC50 and Activity values, retold here.

Active and inactive are the calls of the source. The calls are words filed in the database; no cut-off is given here.

One assay relates to HL-60. Kind of assay: Antioxidant activity against TPA-induced ROS production in human HL60 cells by 2',7'-dichlorodihydrofluorescein diacetate cellular-based assay. The format is functional, cell-based. The method, boiled down: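 HL-60 cells (1 × 10^6 cells/mL) in RPMI 1640 with 10% FBS and antibiotics, 37 °C, 5% CO2. Cells were pretreated 30 min with a range of test concentrations, then stimulated 30 min with 100 ng/mL TPA, then given DCFH-DA (5 μg/mL) for 15 min. DCF fluorescence was read at 530 nm, and percent inhibition was calculated against TPA-treated controls without test material.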

For assay [1], the system named is Radical scavenging activity. Description: Antioxidant activity assessed as DPPH free radical scavenging activity by TLC […] assay. In kind it is functional. An outline of the steps: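 Compounds were dissolved in DMSO at 2.0 mg/mL and 4.0 μg of each was spotted onto scored silica gel GF TLC plates. Residual DMSO was removed under vacuum. Plates were sprayed with 0.2% (w/v) DPPH in MeOH and radical scavenging was judged visually 30 min after spraying.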
A general note: The DPPH test is a chemical assay of radical scavenging.

The IC50 is the point on the concentration scale where inhibition reaches its midpoint. The low end stands for higher potency, the high end for lower potency. For `CC(C)=CCC[C@H](C)c1ccc(C)cc1O`, the IC50 in the assay on HL-60 (Homo sapiens, HL-60) amounted to 209 µM. For the compound `C/C(=C\Cc1cc(O)c(Br)cc1O)CCCC(C)(C)O`, in assay [1], the result was Active. The compound further returned an IC50 in the assay with HL-60 (Homo sapiens, HL-60) greater than 14.6 µM. VITAMIN E [listing 1 of 2 here] returned an IC50 with HL-60 (hl-60) of 255 µM.

In the case of `O=C1O[C@H]([C@@H](O)CO)C(O)=C1O` [ASCORBIC ACID], the result in assay [1] was Active. The IC50 with HL-60 (Homo sapiens, HL-60) was determined as 9.7 µM.

Take `COc1c(OC)c(O)c2c(=O)c(C)c(/C=C/c3cc(O)cc(O)c3)oc2c1OC` [HORMOTHAMNIONE]: the IC50 in the assay on HL-60 (Homo sapiens, HL-60) was greater than 31 µM. In the case of `COc1c(OC)c(O)c2c(=O)c(C)c(/C=C/c3cc(OC(C)=O)cc(OC(C)=O)c3)oc2c1OC` [HORMOTHAMNIONE DIACETATE], the outcome in assay [1] was inactive. The compound also registered an IC50 with HL-60 (Homo sapiens, HL-60) of 18.3 µM.

On to `Cc1ccc([C@@H](C)CCCC(C)(C)O)c(O)c1`, for which the result in the assay with HL-60 was inactive.

Consider `CC(C)=CCC/C(C)=C/Cc1cc(O)c(Br)cc1O` [CYMOPOL], for which the result in assay [1] was Active. In addition, the IC50 in the assay on HL-60 (Homo sapiens, HL-60) was 4 µM. Take `O=C1C(C2=C3c4ccccc4NC3/C(=C\c3ccc(O)cc3)C2=O)=C2C(=Nc3ccccc32)/C1=C\c1ccc(O)cc1` (stereo not given) [SCYTONEMIN]: the IC50 with HL-60 (Homo sapiens, HL-60) is greater than 23 µM. Turning to `COc1cc2ccnc3c2c(c1O)N(C)C=C3` [ISOAAPTAMINE], in assay [1], the outcome was Active. The same compound displayed an IC50 in the assay on HL-60 (Homo sapiens, HL-60) greater than 55 µM. As to VITAMIN E [listing 2 of 2 here], the result in assay [1] was Active.

For the compound `CC(=O)OC/C=C(\OC(C)=O)C(C)=O`, the outcome in assay [1] was inactive. In addition, the half-maximal inhibitory concentration (IC50) in the assay with HL-60 (Homo sapiens, HL-60) amounted to 49 µM. In turn, `CCC(C)CC(C(=O)N/C=C\c1c[nH]c2ccccc12)N(C)Cc1ccc(O)cc1` (stereo not given) [ARAGILAMIDE] gave an IC50 in the assay with HL-60 (Homo sapiens, HL-60) of 11 µM. This lies in the double-digit micromolar range. In the case of `CC1(C)CCC[C@]2(C)[C@H]3C=C4C=C(O)C(=O)C=C4O[C@@]3(C)CC[C@@H]12` [PUUPEHENONE], the result in assay [1] was Active. The same compound displayed an IC50 in the assay on HL-60 (Homo sapiens, HL-60) of 27 µM. For the compound `COc1cc2ccnc3c2c(c1OC)NC=C3` [AAPTAMINE], in assay [1], the outcome was Active. In addition, the IC50 with HL-60 (Homo sapiens, HL-60) is greater than 55 µM. In the same order, the values of `OCc1cc(Br)c(O)c(O)c1Cc1ccc(O)c(Br)c1` [AVRAINVILLEOL] are “Active” and 6.1 µM.
